# Source: ChEMBL document CHEMBL1773042, “Antiproliferative triterpenes from the leaves and twigs of Juglans sinensis on HSC-T6 cells” (2011)
# Key:
# [1] = system: HSC-T6; test: Induction of apoptosis in rat HSC-T6 cells assessed as change in cell morphology after 24 hrs by phase contrast microscopy; type: functional, cell-based
# [2] = Cell cycle arrest in rat HSC-T6 cells assessed as inhibition of DNA synthesis at S phase at 25 uM after 48 hrs; type: functional, cell-based; parameters: scale not given: the % may be the effect or the level left
# How it was run: (§1)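 Cells seeded at 5 × 10^5 cells/mL for 24 h, then treated at 25 μM for 24 or 48 h; controls received vehicle. Cells were harvested, washed twice in PBS pH 7.4 and fixed overnight in ice-cold 70% ethanol at 4 °C. Stained with PI/RNase buffer for 30 min at room temperature, then flow cytometry for phase distribution. Mean ± SD, three independent experiments in triplicate wells.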
# [3] = Cell cycle arrest in rat HSC-T6 cells assessed as inhibition of DNA synthesis at S phase at 25 uM after 24 hrs; type: functional, cell-based; parameters: scale not given: the % may be the effect or the level left; how it was run: as §1
# [4] = Cell cycle arrest in rat HSC-T6 cells assessed as inhibition of DNA synthesis at G2/M phase at 25 uM after 48 hrs; type: functional, cell-based; parameters: scale not given: the % may be the effect or the level left; how it was run: as §1
# [5] = Antiproliferative activity against rat HSC-T6 cells at 100 uM after 48 hrs by MTT assay; type: functional; conditions: HSC-T6, 48 h
# How it was run: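 HSC-T6 (immortalized rat hepatic stellate line) kept in DMEM with 10% heat-inactivated FBS, penicillin/streptomycin, 37 °C, 5% CO2. Seeded at 5 × 10^4 cells/mL, grown 24 h, then exposed 48 h to vehicle or compound (10–100 μM, DMSO final 0.1%). MTT 2 mg/mL for 2 h, absorbance at 540 nm. Proliferation given as 100 × treated/vehicle absorbance. Mean of three independent experiments.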
# [6] = system: HSC-T6; test: Induction of apoptosis in rat HSC-T6 cells assessed as change in cell morphology after 48 hrs by phase contrast microscopy; type: functional, cell-based
# [7] = Cell cycle arrest in rat HSC-T6 cells assessed as inhibition of DNA synthesis at sub-G1 phase at 25 uM after 24 hrs; type: functional, cell-based; parameters: scale not given: the % may be the effect or the level left; how it was run: as §1
# [8] = Cell cycle arrest in rat HSC-T6 cells assessed as inhibition of DNA synthesis at G0/G1 phase at 25 uM after 24 hrs; type: functional, cell-based; parameters: scale not given: the % may be the effect or the level left; how it was run: as §1
# [9] = Cell cycle arrest in rat HSC-T6 cells assessed as inhibition of DNA synthesis at G2/M phase at 25 uM after 24 hrs; type: functional, cell-based; parameters: scale not given: the % may be the effect or the level left; how it was run: as §1
# [10] = Cell cycle arrest in rat HSC-T6 cells assessed as inhibition of DNA synthesis at sub-G1 phase at 25 uM after 48 hrs; type: functional, cell-based; parameters: scale not given: the % may be the effect or the level left; how it was run: as §1
# [11] = system: HSC-T6; test: Induction of apoptosis in rat HSC-T6 cells assessed as change in cell morphology at 10 to 50 uM by phase contrast microscopy; type: functional, cell-based; conditions: TDE = time-dependent effect
# [12] = Cell cycle arrest in rat HSC-T6 cells assessed as inhibition of DNA synthesis at G0/G1 phase at 25 uM after 48 hrs; type: functional, cell-based; parameters: scale not given: the % may be the effect or the level left; how it was run: as §1
# [13] = Induction of apoptosis in rat HSC-T6 cells assessed as early apoptotic cells at 25 uM after 24 hrs using Annexin V-FITC staining by flow cytometry; type: functional
# How it was run: (§2)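 After 24 h seeding at 5 × 10^5 cells/mL, HSC-T6 cells were treated at 10 or 25 μM for 24 or 48 h, then collected and washed twice with PBS. Annexin-V/PI double staining with flow cytometry separated Annexin-V+/PI− (early apoptotic), Annexin-V+/PI+ (late apoptotic) and Annexin-V−/PI+ (dead) cells, expressed as percentages. Data representative of three independent experiments.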
# [14] = Induction of apoptosis in rat HSC-T6 cells assessed as late apoptotic cells at 10 uM after 48 hrs using Annexin V-FITC staining by flow cytometry; type: functional; how it was run: as §2
# [15] = Induction of apoptosis in rat HSC-T6 cells assessed as dead cells at 25 uM after 24 hrs using Annexin V-FITC staining by flow cytometry; type: functional
# How it was run: (§3)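 HSC-T6 cells seeded at 5 × 10^5 cells/mL in 12-well plates for 24 h, then exposed to compound at 10 or 25 μM for 24 or 48 h. Harvested, washed twice in PBS pH 7.4, stained with Annexin-V/PI and analysed by flow cytometry. Dead cells scored as Annexin-V−/PI+, given as percentage. Representative of three independent experiments.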
# [16] = Induction of apoptosis in rat HSC-T6 cells assessed as viable cells at 25 uM after 24 hrs using Annexin V-FITC staining by flow cytometry; type: functional; conditions: HSC-T6, 24 h, read-out: Activity; how it was run: as §2
# [17] = Induction of apoptosis in rat HSC-T6 cells assessed as viable cells at 10 uM after 24 hrs using Annexin V-FITC staining by flow cytometry; type: functional; conditions: HSC-T6, 24 h, read-out: Activity; how it was run: as §2
# [18] = Induction of apoptosis in rat HSC-T6 cells assessed as dead cells at 10 uM after 24 hrs using Annexin V-FITC staining by flow cytometry; type: functional; how it was run: as §3
# [19] = Induction of apoptosis in rat HSC-T6 cells assessed as dead cells at 25 uM after 48 hrs using Annexin V-FITC staining by flow cytometry; type: functional; how it was run: as §3
# [20] = Induction of apoptosis in rat HSC-T6 cells assessed as late apoptotic cells at 10 uM after 24 hrs using Annexin V-FITC staining by flow cytometry; type: functional; how it was run: as §2
# [21] = Induction of apoptosis in rat HSC-T6 cells assessed as early apoptotic cells at 10 uM after 48 hrs using Annexin V-FITC staining by flow cytometry; type: functional; how it was run: as §2
# [22] = Induction of apoptosis in rat HSC-T6 cells assessed as viable cells at 10 uM after 48 hrs using Annexin V-FITC staining by flow cytometry; type: functional; conditions: HSC-T6, 48 h, read-out: Activity; how it was run: as §2
# [23] = Induction of apoptosis in rat HSC-T6 cells assessed as early apoptotic cells at 10 uM after 24 hrs using Annexin V-FITC staining by flow cytometry; type: functional; how it was run: as §2
# [24] = Induction of apoptosis in rat HSC-T6 cells assessed as late apoptotic cells at 25 uM after 48 hrs using Annexin V-FITC staining by flow cytometry; type: functional; how it was run: as §2
# [25] = Induction of apoptosis in rat HSC-T6 cells assessed as viable cells at 25 uM after 48 hrs using Annexin V-FITC staining by flow cytometry; type: functional; conditions: HSC-T6, 48 h, read-out: Activity; how it was run: as §2
# [26] = Induction of apoptosis in rat HSC-T6 cells assessed as dead cells at 10 uM after 48 hrs using Annexin V-FITC staining by flow cytometry; type: functional; how it was run: as §3
# [27] = Induction of apoptosis in rat HSC-T6 cells assessed as late apoptotic cells at 25 uM after 24 hrs using Annexin V-FITC staining by flow cytometry; type: functional; how it was run: as §2
# [28] = Induction of apoptosis in rat HSC-T6 cells assessed as early apoptotic cells at 25 uM after 48 hrs using Annexin V-FITC staining by flow cytometry; type: functional; how it was run: as §2
# [29] = Antiproliferative activity against rat HSC-T6 cells at 50 uM after 48 hrs by MTT assay; type: functional; conditions: HSC-T6, 48 h
# [30] = Antiproliferative activity against rat HSC-T6 cells at 10 uM after 48 hrs by MTT assay; type: functional; conditions: HSC-T6, 48 h
Structure (SMILES),Activity [1],Activity [2] [%],Activity [3] [%],Activity [4] [%],inhibition at 100 µM [5] [%],Activity [6],Activity [7] [%],Activity [8] [%],Activity [9] [%],Activity [10] [%],Activity [11],Activity [12] [%],further results
CC1(C)C=C2[C@H]3CC[C@@H]4[C@@]5(C)C(=O)C[C@H](O)C(C)(C)[C@@H]5CC[C@@]4(C)[C@]3(C)CC[C@@]2(C)CC1,Dose-dependent effect,10.6,14,18.8,14.2,Dose-dependent effect,1.9,53.2,17.8,5,tde,43.6,
C[C@H]1[C@H](C)CC[C@]2(C(=O)O)CC[C@]3(C)C(=CC[C@@H]4[C@@]5(C)C[C@@H](O)[C@@H](O)[C@@](C)(CO)[C@@H]5CC[C@]43C)[C@H]12,,,,,20.6,,,,,,,,
C[C@H]1[C@H](C)CC[C@]2(C(=O)O)CC[C@]3(C)C(=CC[C@@H]4[C@@]5(C)CCC(=O)[C@@](C)(CO)[C@@H]5CC[C@]43C)[C@H]12,,,,,77.9,,,,,,,,
C=C(C)[C@@H]1CC[C@]2(C)CC[C@]3(C)[C@H](CC[C@@H]4[C@@]5(C)C[C@@H](O)[C@H](O)C(C)(C)[C@@H]5CC[C@]43C)[C@@H]12,Dose-dependent effect,11,13.7,18,11,Dose-dependent effect,1.9,55.9,19.3,5.4,tde,47.2,
C[C@H]1[C@H](C)CC[C@]2(C(=O)O)CC[C@]3(C)C(=CC[C@@H]4[C@@]5(C)CC[C@H](O)[C@@](C)(CO)[C@@H]5CC[C@]43C)[C@H]12,,,,,50,,,,,,,,
C[C@H]1[C@H](C)CC[C@]2(C(=O)O)CC[C@]3(C)C(=CC[C@@H]4[C@@]5(C)C[C@@H](O)[C@H](O)C(C)(C)[C@@H]5CC[C@]43C)[C@H]12 [COROSOLIC ACID],Dose-dependent effect,4.3,10.6,6,15.6,Dose-dependent effect,12.4,44.6,20.6,57.7,tde,14.7,Activity [13]: 10.45%; Activity [14]: 17.8%; Activity [15]: 8.77%; viability at 25 µM [16]: 65.5%; viability at 10 µM [17]: 83.5%; Activity [18]: 3.16%; Activity [19]: 31.85%; Activity [20]: 7.12%; Activity [21]: 10.14%; viability at 10 µM [22]: 66.6%; Activity [23]: 6.23%; Activity [24]: 9.23%; viability at 25 µM [25]: 54.5%; Activity [26]: 5.44%; Activity [27]: 15.24%; Activity [28]: 4.41%
O=C(O[C@@H]1Cc2c(O)cc(O)cc2O[C@@H]1c1cc(O)c(O)c(O)c1)c1cc(O)c(O)c(O)c1 [EPIGALOCATECHIN GALLATE],,8.3,12.1,19.6,33.4,,1.9,51.9,20.1,4.5,,42.3,inhibition at 50 µM [29]: 41.7%; inhibition at 10 µM [30]: 83.8%
C[C@H]1[C@H](C)CC[C@]2(C(=O)O)CC[C@]3(C)C(=CC[C@@H]4[C@@]5(C)CC[C@H](O)C(C)(C)[C@@H]5CC[C@]43C)[C@H]12 [URSOLIC ACID],Dose-dependent effect,9.6,11.9,16.7,14.8,Dose-dependent effect,2.9,56.4,18.9,17,tde,39.7,
